Experimental data taken from ChEMBL document CHEMBL5724801, “EUbOPEN Chemogenomics Library - Multiplex” (2024).
Where “and” joins values, the source holds several entries; their conditions need not be identical. Identical values can stand only once.

test system: Fibroblast; experiment: Multiplex assay against human fibroblast; type: toxicity, cell-based; conditions: 12 h, 1 µM, compound concentration 1 uM
How it was run: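 Live cells were stained at seeding with Hoechst33342, BioTracker Green Microtubule Cytoskeleton Dye, MitoTracker Red and Annexin V Alexa Fluor 680, then imaged on a CQ1 microscope at 37°C and 5% CO2 after compound addition. CellPathfinder machine-learning gating split cells into Hoechst high-intensity objects or normal cells. Normal cells were split into healthy, pyknosed or fragmented nuclei, and pyknosed cells into mitotic or apoptotic. Tubulin, mitochondrial-mass and membrane-permeability phenotypes are per cents of healthy-nucleus cells.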

Compound	Population Apoptotic (%)	Population Healthy Nuclei (%)	Population Hoechst High Intensity Objects (%)	Population Membrane Permeable-Phenotype (%)	Population Mitochondria Different-Phenotype (%)	Population Mitotic Cells (%)	Population Normal (%)	Population Pyknosed Nuclei (%)	Population Tubulin-Different-Phenotype (%)	Total Cell Count
Nc1nccc(-c2ccn3c(N)nccc23)n1	13.51% and 18.75%	61.49% and 82.11%	0%	5.05% and 4.47%	4.04% and 6.7%	86.49% and 81.25%	100%	22.98% and 14.68%	7.07% and 20.11%	161 and 218
CN1CCN(c2nc3cc(C(F)(F)F)ccc3n3cccc23)CC1.O=C(O)/C=C\C(=O)O.O=C(O)/C=C\C(=O)O	50% and 26%	71% and 46%	0% and 6%	0% and 6%	5% and 4%	50% and 73%	99% and 93%	–	27% and 47%	146 and 107

same assay, conditions: 12 h, 1 µM, compound concentration 1 uM

Compound	Population Fragmented Nuclei (%)
CN1CCN(c2nc3cc(C(F)(F)F)ccc3n3cccc23)CC1.O=C(O)/C=C\C(=O)O.O=C(O)/C=C\C(=O)O	18% and 24%

same assay, conditions: 12 h, 10 µM, compound concentration 10 uM

Compound	Population Apoptotic (%)	Population Fragmented Nuclei (%)	Population Healthy Nuclei (%)	Population Hoechst High Intensity Objects (%)	Population Membrane Permeable-Phenotype (%)	Population Mitochondria Different-Phenotype (%)	Population Mitotic Cells (%)	Population Normal (%)	Population Pyknosed Nuclei (%)	Population Tubulin-Different-Phenotype (%)
Nc1nccc(-c2ccn3c(N)nccc23)n1	10.71% and 9.09%	8.62% and 3.03%	75.29% and 82.68%	0%	8.4% and 3.14%	6.87% and 7.33%	89.29% and 90.91%	100%	16.09% and 14.29%	9.16% and 16.75%
CN1CCN(c2nc3cc(C(F)(F)F)ccc3n3cccc23)CC1.O=C(O)/C=C\C(=O)O.O=C(O)/C=C\C(=O)O	40% and 60%	29% and 35%	59% and 41%	2% and 4%	0% and 4%	25% and 38%	59% and 40%	97% and 95%	10% and 22%	69% and 85%

same assay, conditions: 12 h, 10 µM, compound concentration 10 uM

Compound	Total Cell Count
Nc1nccc(-c2ccn3c(N)nccc23)n1	174 and 231
CN1CCN(c2nc3cc(C(F)(F)F)ccc3n3cccc23)CC1.O=C(O)/C=C\C(=O)O.O=C(O)/C=C\C(=O)O	207 and 117

same assay, conditions: 24 h, 1 µM, compound concentration 1 uM

Compound	Population Apoptotic (%)	Population Fragmented Nuclei (%)	Population Healthy Nuclei (%)	Population Hoechst High Intensity Objects (%)	Population Membrane Permeable-Phenotype (%)	Population Mitochondria Different-Phenotype (%)	Population Mitotic Cells (%)	Population Normal (%)	Population Pyknosed Nuclei (%)	Population Tubulin-Different-Phenotype (%)
Nc1nccc(-c2ccn3c(N)nccc23)n1	15.56% and 14.81%	8.38% and 5.44%	68.06% and 83.26%	0%	0.77% and 2.51%	2.31% and 2.51%	84.44% and 85.19%	100%	23.56% and 11.3%	13.08% and 16.58%
CN1CCN(c2nc3cc(C(F)(F)F)ccc3n3cccc23)CC1.O=C(O)/C=C\C(=O)O.O=C(O)/C=C\C(=O)O	66% and 40%	16% and 35%	72% and 42%	1% and 6%	0% and 7%	2% and 7%	33% and 59%	98% and 93%	10% and 22%	23% and 43%

same assay, conditions: 24 h, 1 µM, compound concentration 1 uM

Compound	Total Cell Count
Nc1nccc(-c2ccn3c(N)nccc23)n1	191 and 239
CN1CCN(c2nc3cc(C(F)(F)F)ccc3n3cccc23)CC1.O=C(O)/C=C\C(=O)O.O=C(O)/C=C\C(=O)O	142 and 104

same assay, conditions: 24 h, 10 µM, compound concentration 10 uM

Compound	Population Apoptotic (%)	Population Fragmented Nuclei (%)	Population Healthy Nuclei (%)	Population Hoechst High Intensity Objects (%)	Population Membrane Permeable-Phenotype (%)	Population Mitochondria Different-Phenotype (%)	Population Mitotic Cells (%)	Population Normal (%)	Population Pyknosed Nuclei (%)	Population Tubulin-Different-Phenotype (%)
Nc1nccc(-c2ccn3c(N)nccc23)n1	6.98% and 4.35%	9.95% and 3.5%	69.67% and 87.55%	0%	4.76% and 5.33%	5.44% and 2.22%	93.02% and 95.65%	100%	20.38% and 8.95%	16.33% and 21.33%
CN1CCN(c2nc3cc(C(F)(F)F)ccc3n3cccc23)CC1.O=C(O)/C=C\C(=O)O.O=C(O)/C=C\C(=O)O	77% and 63%	24% and 37%	64% and 43%	6% and 1%	0% and 6%	32%	22% and 36%	93% and 98%	10% and 19%	75% and 86%

same assay, conditions: 24 h, 10 µM, compound concentration 10 uM

Compound	Total Cell Count
Nc1nccc(-c2ccn3c(N)nccc23)n1	211 and 257
CN1CCN(c2nc3cc(C(F)(F)F)ccc3n3cccc23)CC1.O=C(O)/C=C\C(=O)O.O=C(O)/C=C\C(=O)O	214 and 117

same assay, conditions: 48 h, 1 µM, compound concentration 1 uM

Compound	Population Apoptotic (%)	Population Fragmented Nuclei (%)	Population Healthy Nuclei (%)	Population Hoechst High Intensity Objects (%)	Population Membrane Permeable-Phenotype (%)	Population Mitochondria Different-Phenotype (%)	Population Mitotic Cells (%)	Population Normal (%)	Population Pyknosed Nuclei (%)	Total Cell Count
Nc1nccc(-c2ccn3c(N)nccc23)n1	22.73% and 26.09%	8.37% and 5.8%	81.4% and 83.93%	0%	1.14% and 3.72%	9.71% and 2.66%	77.27% and 73.91%	100%	10.23% and 10.27%	215 and 224
CN1CCN(c2nc3cc(C(F)(F)F)ccc3n3cccc23)CC1.O=C(O)/C=C\C(=O)O.O=C(O)/C=C\C(=O)O	44% and 42%	25% and 37%	63% and 40%	2% and 3%	1% and 0%	2%	55% and 57%	97% and 96%	11% and 21%	162 and 102

same assay, conditions: 48 h, 1 µM, compound concentration 1 uM

Compound	Population Tubulin-Different-Phenotype (%)
CN1CCN(c2nc3cc(C(F)(F)F)ccc3n3cccc23)CC1.O=C(O)/C=C\C(=O)O.O=C(O)/C=C\C(=O)O	22% and 57%

same assay, conditions: 48 h, 10 µM, compound concentration 10 uM

Compound	Population Apoptotic (%)	Population Fragmented Nuclei (%)	Population Healthy Nuclei (%)	Population Hoechst High Intensity Objects (%)	Population Membrane Permeable-Phenotype (%)	Population Mitotic Cells (%)	Population Normal (%)	Population Pyknosed Nuclei (%)	Total Cell Count	Population Mitochondria Different-Phenotype (%)
Nc1nccc(-c2ccn3c(N)nccc23)n1	23.53% and 19.05%	6.48% and 4.4%	86.64% and 87.2%	0%	1.87% and 1.83%	76.47% and 80.95%	100%	6.88% and 8.4%	247 and 250	–
CN1CCN(c2nc3cc(C(F)(F)F)ccc3n3cccc23)CC1.O=C(O)/C=C\C(=O)O.O=C(O)/C=C\C(=O)O	77% and 63%	22% and 33%	68% and 57%	7% and 5%	0% and 1%	22% and 36%	92% and 94%	9%	211 and 118	28% and 23%

same assay, conditions: 48 h, 10 µM, compound concentration 10 uM

Compound	Population Tubulin-Different-Phenotype (%)
CN1CCN(c2nc3cc(C(F)(F)F)ccc3n3cccc23)CC1.O=C(O)/C=C\C(=O)O.O=C(O)/C=C\C(=O)O	77% and 85%
